Laboratory results taken from ChEMBL document CHEMBL3769360, “Phthalimido-thiazoles as building blocks and their effects on the growth and morphology of Trypanosoma cruzi” (Eur J Med Chem, 2016).
Blank lines part the entries; values can stand above or below the molecule they belong to. Activity calls are given as the source filed them. No cut-off for these calls is given here.

Tests used:
[1] = Cytotoxicity against BALB/c mouse splenocytes assessed as highest non-toxic concentration causing >90 % incorporation of [3H]-thymidine after 24 hrs by beta counting method; format: cell-based, Splenocyte; details: read-out: MNTD90
Procedure, shortened: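 BALB/c mouse splenocytes at 5 × 10^6 cells/well in RPMI-1640 with 10% inactivated FBS. Compounds were dissolved in DMSO (10 mg/mL stock) and serially diluted to 1.0, 5.0, 10, 25, 50 and 100 (final), in triplicate. Controls were saponin and medium with DMSO. 3H-thymidine was added, then 24 h at 37 °C, 5% CO2, and beta counting. Untreated = 100%; >90% incorporation counted as nontoxic.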

Trypanosoma cruzi [2] = assay: Trypanocidal activity against epimastigote form of Trypanosoma cruzi Dm28c after 11 days by neubauer chamber method; format: functional; details: 264 h
Trypanosoma cruzi [3] = assay: Trypanocidal activity against trypamostigote form of Trypanosoma cruzi Y infected in African green monkey Vero cells after 24 hrs by neubauer chamber method; format: functional, organism-based
Procedure, shortened: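 Y strain trypomastigotes harvested from Vero cell supernatants, 4 × 10^5 cells/well, compounds in triplicate, benznidazole as positive control. Incubated 24 h at 37 °C, 5% CO2. Motile parasites counted in a Neubauer chamber; untreated wells = 100%. IC50 by nonlinear regression over at least seven concentrations.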

[4] = Selectivity index, ratio of MNTD90 for cytotoxicity against BALB/c mouse splenocytes to IC50 for trypamostigote form of Trypanosoma cruzi Y infected in African green monkey Vero cells; format: toxicity, cell-based; details: read-out: Selectivity Index
Trypanosoma cruzi [5] = assay: Induction of ultrastructural changes in trypamostigote form of Trypanosoma cruzi Y assessed as blebs in flagellum at IC50 after 24 hrs by scanning electron microscopic analysis; format: functional, organism-based
Procedure, shortened: (§1)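 Trypomastigotes cultured 24 h in RPMI 1640 (pH 7.5, 20 mM HEPES, 10% FBS, penicillin/streptomycin) with compound at two concentrations (1× and 2×). Washed in PBS and fixed in glutaraldehyde/formaldehyde in 0.1 M cacodylate pH 6.8, then OsO4 postfixed. Dehydrated in graded ethanol, CO2 critical-point dried, gold-coated and examined by SEM against untreated controls.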

Trypanosoma cruzi [6] = assay: Induction of ultrastructural changes in trypamostigote form of Trypanosoma cruzi Y assessed as shortening of flagellum at 2 times IC50 after 24 hrs by scanning electron microscopic analysis; format: functional, organism-based; procedure, shortened: as §1
Trypanosoma cruzi [7] = assay: Antitrypanosomal activity against trypamostigote form of Trypanosoma cruzi Y assessed as decrease in number of parasites after 24 hrs by scanning electron microscopic analysis; format: functional, organism-based; procedure, shortened: as §1
Trypanosoma cruzi [8] = assay: Induction of ultrastructural changes in trypamostigote form of Trypanosoma cruzi Y assessed as alterations in reservosome at IC50 after 24 hrs by uranyl acetate/lead citrate staining based transmission electron microscopic analysis; format: functional, organism-based
Procedure, shortened: (§2)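 Trypomastigotes exposed for 24 h in RPMI 1640 (pH 7.5, 20 mM HEPES, 10% FBS, antibiotics) with compound at 1× or 2× the set concentration. Fixed in 2.5% glutaraldehyde, 4% formaldehyde, 0.1 M cacodylate pH 6.8, postfixed in 2% OsO4. Acetone-dehydrated, epon-embedded, sections stained with uranyl acetate/lead citrate and examined by TEM against untreated parasites.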

Trypanosoma cruzi [9] = assay: Induction of ultrastructural changes in trypamostigote form of Trypanosoma cruzi Y assessed as intense cytoplasmic vacuolization at IC50 after 24 hrs by uranyl acetate/lead citrate staining based transmission electron microscopic analysis; format: functional, organism-based; procedure, shortened: as §2
Trypanosoma cruzi [10] = assay: Induction of ultrastructural changes in trypamostigote form of Trypanosoma cruzi Y assessed as abnormal chromatin condensation at IC50 after 24 hrs by uranyl acetate/lead citrate staining based transmission electron microscopic analysis; format: functional, organism-based; procedure, shortened: as §2
Trypanosoma cruzi [11] = assay: Induction of ultrastructural changes in trypamostigote form of Trypanosoma cruzi Y assessed as swelling of mitochondria at IC50 after 24 hrs by uranyl acetate/lead citrate staining based transmission electron microscopic analysis; format: functional, organism-based; procedure, shortened: as §2
Trypanosoma cruzi [12] = assay: Induction of ultrastructural changes in trypamostigote form of Trypanosoma cruzi Y assessed as loss of cytoplasmic material at IC50 after 24 hrs by uranyl acetate/lead citrate staining based transmission electron microscopic analysis; format: functional, organism-based; procedure, shortened: as §2
Trypanosoma cruzi [13] = assay: Induction of ultrastructural changes in trypamostigote form of Trypanosoma cruzi Y assessed as alterations in reservosome at 2 times IC50 after 24 hrs by uranyl acetate/lead citrate staining based transmission electron microscopic analysis; format: functional, organism-based; procedure, shortened: as §2
Trypanosoma cruzi [14] = assay: Induction of ultrastructural changes in trypamostigote form of Trypanosoma cruzi Y assessed as intense cytoplasmic vacuolization at 2 times IC50 after 24 hrs by uranyl acetate/lead citrate staining based transmission electron microscopic analysis; format: functional, organism-based; procedure, shortened: as §2
Trypanosoma cruzi [15] = assay: Induction of ultrastructural changes in trypamostigote form of Trypanosoma cruzi Y assessed as abnormal chromatin condensation at 2 times IC50 after 24 hrs by uranyl acetate/lead citrate staining based transmission electron microscopic analysis; format: functional, organism-based; procedure, shortened: as §2
Trypanosoma cruzi [16] = assay: Induction of apoptosis in trypamostigote form of Trypanosoma cruzi Y assessed as necrotic cells after 24 hrs by Annexin V-FITC/propidium iodide staining based flow cytometry; format: functional, organism-based
Procedure, shortened: (§3)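 Trypomastigotes (1 × 10^7) incubated 24 h at 37 °C with or without compound. Then labelled with annexin V-FITC and propidium iodide using a kit per the manufacturer's instructions and analysed by flow cytometry. Two independent experiments, each concentration in duplicate; comparison against untreated cells.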

Trypanosoma cruzi [17] = assay: Induction of ultrastructural changes in trypamostigote form of Trypanosoma cruzi Y assessed as dilated endoplasmic reticulum at 2 times IC50 after 24 hrs by uranyl acetate/lead citrate staining based transmission electron microscopic analysis; format: functional, organism-based; procedure, shortened: as §2
Trypanosoma cruzi [18] = assay: Induction of ultrastructural changes in trypamostigote form of Trypanosoma cruzi Y assessed as swelling of kinetoplast at 2 times IC50 after 24 hrs by uranyl acetate/lead citrate staining based transmission electron microscopic analysis; format: functional, organism-based; procedure, shortened: as §2
Trypanosoma cruzi [19] = assay: Induction of apoptosis in trypamostigote form of Trypanosoma cruzi Y assessed as late apoptotic cells after 24 hrs by Annexin V-FITC/propidium iodide staining based flow cytometry; format: functional, organism-based; procedure, shortened: as §3
Trypanosoma cruzi [20] = assay: Induction of apoptosis in trypamostigote form of Trypanosoma cruzi Y assessed as early apoptotic cells after 24 hrs by Annexin V-FITC/propidium iodide staining based flow cytometry; format: functional, organism-based; procedure, shortened: as §3
Trypanosoma cruzi [21] = assay: Induction of apoptosis in trypamostigote form of Trypanosoma cruzi Y assessed as necrotic cells at 25 uM after 24 hrs by Annexin V-FITC/propidium iodide staining based flow cytometry relative to untreated control; format: functional; procedure, shortened: as §3
Trypanosoma cruzi [22] = assay: Induction of apoptosis in trypamostigote form of Trypanosoma cruzi Y assessed as late apoptotic cells at 25 uM after 24 hrs by Annexin V-FITC/propidium iodide staining based flow cytometry relative to untreated control; format: functional; procedure, shortened: as §3
Trypanosoma cruzi [23] = assay: Induction of apoptosis in trypamostigote form of Trypanosoma cruzi Y assessed as necrotic cells at 5 uM after 24 hrs by Annexin V-FITC/propidium iodide staining based flow cytometry; format: functional, organism-based; procedure, shortened: as §3
Trypanosoma cruzi [24] = assay: Induction of apoptosis in trypamostigote form of Trypanosoma cruzi Y assessed as late apoptotic cells at 5 uM after 24 hrs by Annexin V-FITC/propidium iodide staining based flow cytometry; format: functional, organism-based; procedure, shortened: as §3
Trypanosoma cruzi [25] = assay: Induction of apoptosis in trypamostigote form of Trypanosoma cruzi Y assessed as early apoptotic cells at 5 and 25 uM after 24 hrs by Annexin V-FITC/propidium iodide staining based flow cytometry; format: functional, organism-based; procedure, shortened: as §3
[26] = Lipophilicity, log P of compound; format: physicochemical; details: octanol/water

SMILES: O=C1c2ccccc2C(=O)N1Nc1nc(-c2ccc(Cl)c(Cl)c2)cs1
MNTC at 24 h [1]: 2.6 µM | IC50 (Trypanosoma cruzi [2]): 69.3 µM | IC50 (Trypanosoma cruzi [3]): 88.8 µM

SMILES: O=C1c2ccccc2C(=O)N1C/C=N/N=c1\scc(-c2ccc([N+](=O)[O-])cc2)n1-c1ccccc1
MNTC at 24 h [1]: 207 µM | IC50 (Trypanosoma cruzi [2]): 12.2 µM | IC50 (Trypanosoma cruzi [3]): 3.2 µM | selectivity ratio [4]: 64.6

SMILES: O=C1c2ccccc2C(=O)N1C/C=N/N=c1\scc(-c2cccc([N+](=O)[O-])c2)n1-c1ccccc1
MNTC at 24 h [1]: 103 µM | IC50 (Trypanosoma cruzi [2]): 6 µM | IC50 (Trypanosoma cruzi [3]): 0.9 µM | selectivity ratio [4]: 115 | Activity (Trypanosoma cruzi [5]): Active | Activity (Trypanosoma cruzi [6]): Active | Activity (Trypanosoma cruzi [7]): Dose-dependent effect | Activity (Trypanosoma cruzi [8]): Active | Activity (Trypanosoma cruzi [9]): Active | Activity (Trypanosoma cruzi [10]): Active | Activity (Trypanosoma cruzi [11]): Active | Activity (Trypanosoma cruzi [12]): Active | Activity (Trypanosoma cruzi [13]): Active | Activity (Trypanosoma cruzi [14]): Active | Activity (Trypanosoma cruzi [15]): Active | Activity (Trypanosoma cruzi [16]): Dose-dependent effect | Activity (Trypanosoma cruzi [17]): Active | Activity (Trypanosoma cruzi [18]): Active | Activity (Trypanosoma cruzi [19]): Dose-dependent effect | Activity (Trypanosoma cruzi [20]): inactive | Activity (Trypanosoma cruzi [21]): 11% | Activity (Trypanosoma cruzi [22]): 11% | Activity (Trypanosoma cruzi [23]): inactive | Activity (Trypanosoma cruzi [24]): inactive | Activity (Trypanosoma cruzi [25]): inactive

SMILES: O=C1c2ccccc2C(=O)N1C/C=N/N=c1\scc(-c2ccc(F)cc2)n1-c1ccccc1
MNTC at 24 h [1]: 219 µM | IC50 (Trypanosoma cruzi [3]): 73.8 µM

SMILES: Cc1sc(NN2C(=O)c3ccccc3C2=O)nc1-c1ccc(Br)cc1
MNTC at 24 h [1]: 2.4 µM | IC50 (Trypanosoma cruzi [2]): 13.9 µM | IC50 (Trypanosoma cruzi [3]): 38.2 µM

SMILES: O=C(Cn1ccnc1[N+](=O)[O-])NCc1ccccc1 [BENZNIDAZOLE]
IC50 (Trypanosoma cruzi [3]): 6.3 µM | selectivity ratio [4]: 15.2 | Activity (Trypanosoma cruzi [21]): 56% | Activity (Trypanosoma cruzi [22]): 56%

SMILES: Cc1ccc(-c2csc(NN3C(=O)c4ccccc4C3=O)n2)cc1
MNTC at 24 h [1]: 14.9 µM | IC50 (Trypanosoma cruzi [2]): 70.4 µM | IC50 (Trypanosoma cruzi [3]): 107 µM

logP [26]: 3.98
SMILES: O=C1c2ccccc2C(=O)N1Nc1nc(-c2ccccc2)cs1
MNTC at 24 h [1]: 3.1 µM | IC50 (Trypanosoma cruzi [2]): 70.2 µM | IC50 (Trypanosoma cruzi [3]): 108 µM

SMILES: O=C1c2ccccc2C(=O)N1C/C=N/N=c1\scc(-c2ccc(Br)cc2)n1-c1ccccc1
MNTC at 24 h [1]: 96.6 µM | IC50 (Trypanosoma cruzi [3]): 9.7 µM

SMILES: O=C1c2ccccc2C(=O)N1Nc1nc(-c2cccc([N+](=O)[O-])c2)cs1
MNTC at 24 h [1]: 2.7 µM | IC50 (Trypanosoma cruzi [2]): 43.2 µM | IC50 (Trypanosoma cruzi [3]): 91.1 µM

SMILES: O=C1c2ccccc2C(=O)N1C/C=N/N=c1\scc(-c2ccc(Cl)c(Cl)c2)n1-c1ccccc1
MNTC at 24 h [1]: 197 µM

SMILES: O=C1c2ccccc2C(=O)N1Nc1nc(CCl)cs1
MNTC at 24 h [1]: 17 µM | IC50 (Trypanosoma cruzi [2]): 226 µM | IC50 (Trypanosoma cruzi [3]): 54.4 µM | selectivity ratio [4]: 0.3

SMILES: O=C1c2ccccc2C(=O)N1Nc1nc(-c2ccc(Br)cc2)cs1
MNTC at 24 h [1]: 2.5 µM | IC50 (Trypanosoma cruzi [2]): 14.8 µM | IC50 (Trypanosoma cruzi [3]): 89.8 µM

SMILES: COc1ccc(-c2csc(NN3C(=O)c4ccccc4C3=O)n2)cc1
MNTC at 24 h [1]: 14.2 µM | IC50 (Trypanosoma cruzi [2]): 6.4 µM | IC50 (Trypanosoma cruzi [3]): 50.3 µM
